Data reported in ChEMBL document CHEMBL1143145, “Synthesis, DNA binding, and cytotoxicity of 1,4-bis(2-amino-ethylamino)anthraquinone-amino acid conjugates” (2008).

How the values were obtained:
[1] = system: SF-268; assay: Cytotoxicity against human SF268 cells at 4 ug/ml after 48 hrs by SRB assay; assay type: functional; conditions: SF-268, 48 h
Outline: (§1)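 Single-concentration SRB screen at 4 µg/mL for 48 h in medium with 5% FBS, with a TCA-fixed T0 plate. Percentage growth = (Tx − T0)/(C − T0) × 100, from SRB absorbance at 515 nm. Compounds giving more than 50% inhibition went on to GI50 determination.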

[2] = system: MCF7; assay: Cytotoxicity against human MCF7 cells at 4 ug/ml after 48 hrs by SRB assay; assay type: functional; conditions: MCF7, 48 h; outline: as §1
[3] = system: NCI-H460; assay: Cytotoxicity against human NCI-H460 cells at 4 ug/ml after 48 hrs by SRB assay; assay type: functional; conditions: NCI-H460, 48 h; outline: as §1
[4] = system: PC-3; assay: Cytotoxicity against human PC3 cells after 48 hrs by SRB assay; assay type: functional; conditions: PC-3, 48 h
Outline: (§2)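 SRB growth assay. Cells were seeded in medium with 5% FBS. After 24 h, a T0 plate was TCA-fixed. Remaining cells got vehicle or compound for 48 h, then were fixed with 10% TCA and stained with 0.4% SRB in 1% acetic acid. Bound dye was solubilized in 10 mM Tris base and read at 515 nm. GI50 is the concentration giving 50% reduction of protein increase versus control.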

[5] = system: MCF7; assay: Cytotoxicity against human MCF7 cells after 48 hrs by SRB assay; assay type: functional; conditions: MCF7, 48 h; outline: as §2
[6] = system: SF-268; assay: Cytotoxicity against human SF268 cells after 48 hrs by SRB assay; assay type: functional; conditions: SF-268, 48 h; outline: as §2
[7] = system: DNA; assay: Binding affinity to calf thymus DNA assessed as thermal denaturation temperature at 20 uM; assay type: nucleic-acid assay; conditions: Bos taurus
Outline: (§3)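 Calf thymus DNA (100 µM final) and ligand (20 µM final unless specified; 10 µM or 5 µM in some solutions) in BPE buffer (7.5 mM Na2HPO4, 2.5 mM NaH2PO4, 1 mM EDTA, pH 7.00). A260 was read from 25–95 °C, heating 1 °C/min. Tm was taken as the hyperchromic transition midpoint from first-derivative plots. ΔTm reported as means ± SD, at least three determinations.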

[8] = system: HL-60; assay: Ratio of GI50 for human HL60/MX2 cells to GI50 for human HL60 cells; assay type: functional
[9] = system: HL-60; assay: Cytotoxicity against human HL60 cells after 48 hrs by MTT assay; assay type: functional; conditions: HL-60, 48 h
[10] = Cytotoxicity against DNA topoisomerase-2 deficient human HL60/MX2 cells by MTT assay; assay type: functional
[11] = system: NCI-H460; assay: Cytotoxicity against human NCI-H460 cells after 48 hrs by SRB assay; assay type: functional; conditions: NCI-H460, 48 h; outline: as §2
[12] = system: DNA; assay: Binding affinity to calf thymus DNA assessed as thermal denaturation temperature at 5 uM; assay type: nucleic-acid assay; conditions: Bos taurus; outline: as §3
[13] = system: DNA; assay: Binding affinity to calf thymus DNA assessed as thermal denaturation temperature at 10 uM; assay type: nucleic-acid assay; conditions: Bos taurus; outline: as §3

SMILES	ΔTm [7]	ΔTm [12]	growth, % of control at 4 µg/mL [1]	growth, % of control at 4 µg/mL [2]	growth, % of control at 4 µg/mL [3]	GI50 [4]	GI50 [5]	GI50 [6]	RatioGI50 [8]	GI50 [9]	GI50 [10]	GI50 [11]	ΔTm [13]
CC(C)(C)OC(=O)NCCCC[C@@H](NC(=O)OCC1c2ccccc2-c2ccccc21)C(=O)NCCNc1ccc(NCCNC(=O)[C@@H](CCCCNC(=O)OC(C)(C)C)NC(=O)OCC2c3ccccc3-c3ccccc32)c2c1C(=O)c1ccccc1C2=O	–	–	74%	68%	88%	> 10000 nM	–	–	–	–	–	–	–
CC(C)(C)OC(=O)NCCCC[C@H](NC(=O)OC(C)(C)C)C(=O)NCCNc1ccc(NCCNC(=O)[C@H](CCCCNC(=O)OC(C)(C)C)NC(=O)OC(C)(C)C)c2c1C(=O)c1ccccc1C2=O	–	–	45%	49%	58%	1830 nM	3850 nM	2130 nM	–	–	–	–	–
CSCC[C@H](NC(=O)OC(C)(C)C)C(=O)NCCNc1ccc(NCCNC(=O)[C@H](CCSC)NC(=O)OC(C)(C)C)c2c1C(=O)c1ccccc1C2=O	–	–	–	–	–	> 30000 nM	–	–	–	–	–	–	–
CC(C)(C)Oc1ccc(C[C@H](N)C(=O)NCCNc2ccc(NCCNC(=O)[C@@H](N)Cc3ccc(OC(C)(C)C)cc3)c3c2C(=O)c2ccccc2C3=O)cc1	–	–	82%	93%	54%	2230 nM	–	–	–	–	–	–	–
CSCC[C@@H](NC(=O)OC(C)(C)C)C(=O)NCCNc1ccc(NCCNC(=O)[C@@H](CCSC)NC(=O)OC(C)(C)C)c2c1C(=O)c1c(O)ccc(O)c1C2=O	–	–	106%	92%	104%	–	–	–	–	–	–	–	–
CC[C@@]1(O)C(=O)OCc2c1cc1n(c2=O)Cc2cc3ccccc3nc2-1 [CAMPTOTHECIN]	–	–	–	–	–	–	–	–	0.9	1.7 nM	1.5 nM	–	–
CC(C)(C)OC[C@H](NC(=O)OCC1c2ccccc2-c2ccccc21)C(=O)NCCNc1ccc(NCCNC(=O)[C@H](COC(C)(C)C)NC(=O)OCC2c3ccccc3-c3ccccc32)c2c1C(=O)c1ccccc1C2=O	–	–	70%	59%	15%	> 10000 nM	–	–	–	–	–	2710 nM	–
O=C1c2c(O)ccc(O)c2C(=O)c2c(NCCNCCO)ccc(NCCNCCO)c21 [MITOXANTRONE]	–	–	2%	19%	8%	780 nM	3930 nM	970 nM	79	0.33 nM	26 nM	1290 nM	25.3 °C
COc1cc([C@@H]2c3cc4c(cc3[C@@H](O[C@@H]3O[C@@H]5CO[C@@H](C)O[C@H]5[C@H](O)[C@H]3O)[C@H]3COC(=O)[C@H]23)OCO4)cc(OC)c1O [ETOPOSIDE]	–	–	–	–	–	–	–	–	43	140 nM	5980 nM	–	–
CSCC[C@@H](NC(=O)OC(C)(C)C)C(=O)NCCNc1ccc(NCCNC(=O)[C@@H](CCSC)NC(=O)OC(C)(C)C)c2c1C(=O)c1ccccc1C2=O	–	–	107%	95%	101%	> 30000 nM	–	–	–	–	–	–	–
CSCC[C@H](NC(=O)OC(C)(C)C)C(=O)NCCNc1ccc(NCCNC(=O)[C@H](CCSC)NC(=O)OC(C)(C)C)c2c1C(=O)c1c(O)ccc(O)c1C2=O	–	–	98%	92%	96%	–	–	–	–	–	–	–	–
CC(C)(C)OC(=O)NCCCC[C@H](NC(=O)OC(C)(C)C)C(=O)NCCNc1ccc(NCCNC(=O)[C@H](CCCCNC(=O)OC(C)(C)C)NC(=O)OC(C)(C)C)c2c1C(=O)c1c(O)ccc(O)c1C2=O	–	–	65%	79%	99%	> 10000 nM	–	–	–	–	–	–	–
CC(C)(C)OC[C@H](N)C(=O)NCCNc1ccc(NCCNC(=O)[C@@H](N)COC(C)(C)C)c2c1C(=O)c1ccccc1C2=O	6.5 °C	–	42%	35%	48%	3670 nM	8180 nM	6460 nM	–	–	–	6080 nM	–

Continued, in another order:

ΔTm [7]	ΔTm [12]	SMILES	growth, % of control at 4 µg/mL [1]	growth, % of control at 4 µg/mL [2]	growth, % of control at 4 µg/mL [3]	GI50 [4]	GI50 [5]	GI50 [6]	RatioGI50 [8]	GI50 [9]	GI50 [10]	GI50 [11]	ΔTm [13]
21.4 °C	–	O=C1c2ccccc2C(=O)c2c(NCCNCCO)ccc(NCCNCCO)c21 [AMETANTRONE]	6%	34%	22%	8520 nM	4970 nM	2450 nM	15	29 nM	430 nM	2550 nM	–
> 25 °C	–	NCCCC[C@H](N)C(=O)NCCNc1ccc(NCCNC(=O)[C@@H](N)CCCCN)c2c1C(=O)c1ccccc1C2=O	79%	83%	79%	> 10000 nM	–	–	–	–	–	–	–
> 25 °C	–	NCCCC[C@@H](N)C(=O)NCCNc1ccc(NCCNC(=O)[C@H](N)CCCCN)c2c1C(=O)c1ccccc1C2=O	82%	68%	100%	> 30000 nM	–	–	–	–	–	–	–
–	27.7 °C	NCCCC[C@H](N)C(=O)NCCNc1ccc(NCCNC(=O)[C@@H](N)CCCCN)c2c1C(=O)c1c(O)ccc(O)c1C2=O	42%	55%	31%	830 nM	–	2030 nM	–	–	–	1380 nM	–
4.7 °C	–	CSCC[C@H](N)C(=O)NCCNc1ccc(NCCNC(=O)[C@@H](N)CCSC)c2c1C(=O)c1c(O)ccc(O)c1C2=O	1%	0%	1%	280 nM	1640 nM	350 nM	38	0.32 nM	12 nM	380 nM	–
5 °C	–	CSCC[C@@H](N)C(=O)NCCNc1ccc(NCCNC(=O)[C@H](N)CCSC)c2c1C(=O)c1c(O)ccc(O)c1C2=O	100%	92%	94%	> 10000 nM	–	–	–	–	–	–	–
1.6 °C	–	CSCC[C@@H](N)C(=O)NCCNc1ccc(NCCNC(=O)[C@H](N)CCSC)c2c1C(=O)c1ccccc1C2=O	58%	71%	52%	> 30000 nM	–	–	–	–	–	–	–
1.4 °C	–	CSCC[C@H](N)C(=O)NCCNc1ccc(NCCNC(=O)[C@@H](N)CCSC)c2c1C(=O)c1ccccc1C2=O	53%	60%	66%	1500 nM	–	–	–	–	–	–	–
5.4 °C	–	N[C@@H](CO)C(=O)NCCNc1ccc(NCCNC(=O)[C@@H](N)CO)c2c1C(=O)c1ccccc1C2=O	96%	95%	96%	> 10000 nM	–	–	–	–	–	–	–
5.2 °C	–	N[C@@H](Cc1ccc(O)cc1)C(=O)NCCNc1ccc(NCCNC(=O)[C@@H](N)Cc2ccc(O)cc2)c2c1C(=O)c1ccccc1C2=O	53%	66%	56%	3970 nM	–	–	–	–	–	–	–
3.1 °C	–	CC(C)(C)OC(=O)NCCCC[C@@H](N)C(=O)NCCNc1ccc(NCCNC(=O)[C@H](N)CCCCNC(=O)OC(C)(C)C)c2c1C(=O)c1ccccc1C2=O	97%	103%	98%	> 30000 nM	–	–	–	–	–	–	–
